Test results reported in ChEMBL document CHEMBL3576785, “Differential Targeting of Human Topoisomerase II Isoforms with Small Molecules” (J Med Chem, 2015).
The source made the active and inactive calls. No cut-off for these calls is given here.

Legend:
[1] = molecular target: DNA topoisomerase 2-alpha (Homo sapiens) (UniProt P11388); assay: Activity of TOP2A in human K562 cells assessed as poisoning activity at 100 uM after 1 hr by TARDIS assay; assay type: cell-based
Outline: (§1)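 TARDIS (trapped in agarose DNA immunostaining) in K562 cells, which express both isoforms at similar levels. Cells given 100 µM analogue, DMSO as vehicle control. Drug-stabilised TOP2–DNA complexes detected with isoform-specific immunofluorescence, TOP2A or TOP2B. Fluorescence quantified and normalised to VP-16-treated cells. Single-dose screen, followed by dose–response.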

[2] = molecular target: DNA topoisomerase 2-beta (Homo sapiens) (UniProt Q02880); assay: Activity of TOP2B in human K562 cells assessed as poisoning activity at 100 uM after 1 hr by TARDIS assay; assay type: cell-based; outline: as §1
Sequence of DNA topoisomerase 2-beta (Homo sapiens) (Q02880 whole entry): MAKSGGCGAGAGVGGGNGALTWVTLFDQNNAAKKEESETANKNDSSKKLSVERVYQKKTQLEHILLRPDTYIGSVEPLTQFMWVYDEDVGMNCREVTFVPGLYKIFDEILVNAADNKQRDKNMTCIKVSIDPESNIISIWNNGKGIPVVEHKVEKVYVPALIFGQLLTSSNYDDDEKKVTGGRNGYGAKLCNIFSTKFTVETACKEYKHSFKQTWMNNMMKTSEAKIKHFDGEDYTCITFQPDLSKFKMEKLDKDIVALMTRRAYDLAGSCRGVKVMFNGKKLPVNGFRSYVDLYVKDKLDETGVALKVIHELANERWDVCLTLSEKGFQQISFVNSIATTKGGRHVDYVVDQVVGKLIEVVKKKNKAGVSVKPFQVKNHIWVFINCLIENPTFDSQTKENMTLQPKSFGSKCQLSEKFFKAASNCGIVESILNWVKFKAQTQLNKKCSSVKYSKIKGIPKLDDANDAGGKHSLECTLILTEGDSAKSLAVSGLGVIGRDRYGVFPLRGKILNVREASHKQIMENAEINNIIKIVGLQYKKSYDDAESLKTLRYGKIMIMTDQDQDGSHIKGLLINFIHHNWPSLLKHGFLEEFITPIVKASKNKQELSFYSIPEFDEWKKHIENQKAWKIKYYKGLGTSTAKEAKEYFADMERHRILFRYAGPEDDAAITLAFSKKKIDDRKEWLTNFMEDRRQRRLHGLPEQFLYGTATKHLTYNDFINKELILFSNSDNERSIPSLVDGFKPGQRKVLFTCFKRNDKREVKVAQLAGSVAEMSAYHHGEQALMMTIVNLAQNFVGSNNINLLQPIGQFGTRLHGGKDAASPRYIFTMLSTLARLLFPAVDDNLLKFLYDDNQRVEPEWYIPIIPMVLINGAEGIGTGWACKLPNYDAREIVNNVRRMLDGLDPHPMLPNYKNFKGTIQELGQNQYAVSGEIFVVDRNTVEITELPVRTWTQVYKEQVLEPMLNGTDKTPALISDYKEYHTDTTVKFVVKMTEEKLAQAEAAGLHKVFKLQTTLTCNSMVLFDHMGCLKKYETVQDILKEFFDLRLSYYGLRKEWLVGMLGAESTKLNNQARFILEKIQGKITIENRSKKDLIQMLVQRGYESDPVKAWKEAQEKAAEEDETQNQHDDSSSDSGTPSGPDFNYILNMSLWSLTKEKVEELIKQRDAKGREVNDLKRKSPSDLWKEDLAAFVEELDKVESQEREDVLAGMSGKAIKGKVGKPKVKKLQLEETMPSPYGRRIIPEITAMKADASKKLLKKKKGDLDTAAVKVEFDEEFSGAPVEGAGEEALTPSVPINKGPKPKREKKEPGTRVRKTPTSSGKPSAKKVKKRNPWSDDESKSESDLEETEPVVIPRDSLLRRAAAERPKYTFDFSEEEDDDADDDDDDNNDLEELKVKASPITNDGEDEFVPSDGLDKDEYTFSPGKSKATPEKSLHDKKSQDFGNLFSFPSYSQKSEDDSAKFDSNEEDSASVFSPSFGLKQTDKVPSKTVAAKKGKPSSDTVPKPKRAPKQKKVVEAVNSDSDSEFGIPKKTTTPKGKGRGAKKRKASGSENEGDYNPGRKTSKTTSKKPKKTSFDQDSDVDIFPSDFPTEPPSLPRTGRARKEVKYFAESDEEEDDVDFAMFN

[3] = system: K562; assay: Activity of TOP2 in human K562 cells assessed as poisoning activity by measuring phosphorylation of gamma-H2AX at Ser139 at 100 uM after 1 hr by DAPI staining-based epifluorescence microscopic analysis; assay type: cell-based
Outline: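 K562 cells (human leukaemia, similar expression of both TOP2 isoforms) exposed to 100 µM analogue, DMSO as vehicle control. γ-H2AX (phospho-Ser139 H2AX) detected by immunofluorescence microscopy with nuclear counterstain. Signal quantified in γ-H2AX-positive cells and normalised to VP-16-treated cells.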

[4] = Cytotoxicity against wild type human NALM6 cells assessed as growth inhibition after 5 days by XTT assay; assay type: functional, cell-based; conditions: NALM-6, 120 h
Outline: (§2)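 Growth inhibition in Nalm-6 wild-type, TOP2A+/- and TOP2B-/- lines. IC50 values are means ±SD of 3 replicate experiments.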

[5] = Cytotoxicity against human NALM6 cells expressing 50% TOP2A assessed as growth inhibition after 5 days by XTT assay; assay type: functional, cell-based; conditions: NALM-6, 120 h; outline: as §2
[6] = Cytotoxicity against TOP2B double knockout human NALM6 cells assessed as growth inhibition after 5 days by XTT assay; assay type: functional, cell-based; conditions: NALM-6, 120 h; outline: as §2
[7] = system: NALM-6; assay: Selectivity ratio of IC50 for human NALM6 cells expressing 50% TOP2A to IC50 for wild type human NALM6 cells; assay type: functional
[8] = system: NALM-6; assay: Selectivity ratio of IC50 for TOP2B double knockout human NALM6 cells to IC50 for wild type human NALM6 cells; assay type: functional

Sequence of DNA topoisomerase 2-alpha (Homo sapiens) (P11388 whole entry, canonical isoform): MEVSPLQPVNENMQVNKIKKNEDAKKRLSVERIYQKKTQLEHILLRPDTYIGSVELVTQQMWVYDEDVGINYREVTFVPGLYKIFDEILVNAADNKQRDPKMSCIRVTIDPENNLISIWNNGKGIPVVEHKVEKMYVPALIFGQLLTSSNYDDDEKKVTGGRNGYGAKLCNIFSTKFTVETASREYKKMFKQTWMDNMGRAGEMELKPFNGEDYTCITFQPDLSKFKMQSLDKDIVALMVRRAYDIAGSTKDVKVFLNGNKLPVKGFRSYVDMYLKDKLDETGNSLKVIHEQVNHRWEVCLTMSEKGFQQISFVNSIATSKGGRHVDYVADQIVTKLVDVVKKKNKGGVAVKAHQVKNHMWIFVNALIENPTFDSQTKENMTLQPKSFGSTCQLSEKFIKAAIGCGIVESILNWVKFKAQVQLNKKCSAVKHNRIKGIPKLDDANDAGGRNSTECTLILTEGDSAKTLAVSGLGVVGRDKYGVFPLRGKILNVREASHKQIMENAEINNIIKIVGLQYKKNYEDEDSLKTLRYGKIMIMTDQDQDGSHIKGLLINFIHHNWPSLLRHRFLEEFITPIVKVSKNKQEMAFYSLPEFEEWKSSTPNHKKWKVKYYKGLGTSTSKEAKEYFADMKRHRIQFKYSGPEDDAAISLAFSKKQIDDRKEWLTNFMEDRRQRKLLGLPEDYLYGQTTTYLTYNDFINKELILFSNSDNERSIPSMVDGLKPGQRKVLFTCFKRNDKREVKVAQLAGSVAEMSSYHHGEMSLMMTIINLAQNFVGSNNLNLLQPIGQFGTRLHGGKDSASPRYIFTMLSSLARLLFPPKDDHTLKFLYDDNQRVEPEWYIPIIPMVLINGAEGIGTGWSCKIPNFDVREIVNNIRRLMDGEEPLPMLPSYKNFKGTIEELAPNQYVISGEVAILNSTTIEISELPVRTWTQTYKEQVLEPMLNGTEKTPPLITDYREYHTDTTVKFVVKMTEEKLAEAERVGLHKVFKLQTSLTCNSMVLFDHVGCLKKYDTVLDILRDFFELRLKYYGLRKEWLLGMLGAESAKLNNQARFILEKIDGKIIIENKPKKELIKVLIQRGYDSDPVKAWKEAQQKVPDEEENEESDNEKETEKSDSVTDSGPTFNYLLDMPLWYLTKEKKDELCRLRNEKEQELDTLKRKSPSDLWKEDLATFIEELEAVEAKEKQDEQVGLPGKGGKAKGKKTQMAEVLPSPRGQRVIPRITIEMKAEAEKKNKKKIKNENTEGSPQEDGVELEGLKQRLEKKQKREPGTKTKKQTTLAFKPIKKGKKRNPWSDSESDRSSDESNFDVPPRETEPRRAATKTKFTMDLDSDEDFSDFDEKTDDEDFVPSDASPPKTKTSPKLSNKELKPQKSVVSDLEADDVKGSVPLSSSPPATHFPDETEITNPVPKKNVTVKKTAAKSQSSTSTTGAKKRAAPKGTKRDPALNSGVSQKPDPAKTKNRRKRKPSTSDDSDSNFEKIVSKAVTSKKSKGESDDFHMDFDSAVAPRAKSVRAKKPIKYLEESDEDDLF

| Compound | Activity [1] | Activity [2] | Activity [3] | IC50 [4] | IC50 [5] | IC50 [6] | Ratio IC50 [7] | Ratio IC50 [8] |
| --- | --- | --- | --- | --- | --- | --- | --- | --- |
| COC(=O)CCCCCn1cc(CO[C@@H]2c3cc4c(cc3[C@@H](c3cc(OC)c(O)c(OC)c3)[C@H]3C(=O)OC[C@@H]32)OCO4)nn1 | Active | Active | Active | 3900 nM |  |  |  |  |
| COc1cc([C@@H]2c3cc4c(cc3[C@@H](O[C@@H]3O[C@@H]5CO[C@@H](C)O[C@H]5[C@H](O)[C@H]3O)[C@H]3COC(=O)[C@H]23)OCO4)cc(OC)c1O [ETOPOSIDE] | Active | Active | Active | 134 nM | 234 nM | 182 nM | 1.7 | 1.4 |
| COc1cc([C@@H]2c3cc4c(cc3[C@@H](n3cc(CN(C)C)nn3)[C@H]3COC(=O)[C@H]23)OCO4)cc(OC)c1O | Active | Active | Active | 620 nM | 850 nM | 1320 nM | 1.4 | 2.1 |
| COc1cc([C@@H]2c3cc4c(cc3[C@@H](OCc3cn(CCCN(C)C)nn3)[C@H]3COC(=O)[C@H]23)OCO4)cc(OC)c1O | Active | Active | Active | 1200 nM | 1900 nM | 2360 nM | 1.6 | 2 |
| COc1cc([C@@H]2c3cc4c(cc3[C@@H](OCc3cn(-c5ccc(O)cc5)nn3)[C@H]3COC(=O)[C@H]23)OCO4)cc(OC)c1O | Active | Active | Active | 3400 nM | 3500 nM | 1920 nM | 1 | 0.6 |
| COc1cc([C@@H]2c3cc4c(cc3[C@@H](OCc3cn(Cc5ccc(C(=O)O)cc5)nn3)[C@H]3COC(=O)[C@H]23)OCO4)cc(OC)c1OC |  |  | Active | > 10000 nM |  |  |  |  |
